Where a name gives a salt, the structure may show the parent alone.
Experiments:
[1] = biological target: T1, Alpha-2A adrenergic receptor [16-465]/Alpha-2B adrenergic receptor/Alpha-2C adrenergic receptor (Rattus norvegicus, UniProt P19328+P22086+P22909); test: The binding affinity was evaluated on alpha-2 adrenergic receptor expressed in rat cortex by using [3H]rauwolscine as radioligand.
T1 construct: 16-465
T1 sequence (P22909 whole entry): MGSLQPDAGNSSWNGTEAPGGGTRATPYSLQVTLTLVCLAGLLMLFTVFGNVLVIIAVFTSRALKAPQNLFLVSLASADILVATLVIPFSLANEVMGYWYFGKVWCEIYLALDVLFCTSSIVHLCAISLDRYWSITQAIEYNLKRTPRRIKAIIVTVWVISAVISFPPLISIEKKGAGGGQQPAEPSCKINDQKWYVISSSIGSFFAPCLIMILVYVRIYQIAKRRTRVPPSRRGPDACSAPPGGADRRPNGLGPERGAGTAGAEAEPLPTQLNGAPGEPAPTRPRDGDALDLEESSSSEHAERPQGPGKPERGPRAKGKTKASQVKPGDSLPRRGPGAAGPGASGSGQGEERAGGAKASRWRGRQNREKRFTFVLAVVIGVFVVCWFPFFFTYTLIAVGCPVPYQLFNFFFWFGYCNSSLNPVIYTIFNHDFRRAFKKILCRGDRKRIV
T1 sequence (P22086 whole entry): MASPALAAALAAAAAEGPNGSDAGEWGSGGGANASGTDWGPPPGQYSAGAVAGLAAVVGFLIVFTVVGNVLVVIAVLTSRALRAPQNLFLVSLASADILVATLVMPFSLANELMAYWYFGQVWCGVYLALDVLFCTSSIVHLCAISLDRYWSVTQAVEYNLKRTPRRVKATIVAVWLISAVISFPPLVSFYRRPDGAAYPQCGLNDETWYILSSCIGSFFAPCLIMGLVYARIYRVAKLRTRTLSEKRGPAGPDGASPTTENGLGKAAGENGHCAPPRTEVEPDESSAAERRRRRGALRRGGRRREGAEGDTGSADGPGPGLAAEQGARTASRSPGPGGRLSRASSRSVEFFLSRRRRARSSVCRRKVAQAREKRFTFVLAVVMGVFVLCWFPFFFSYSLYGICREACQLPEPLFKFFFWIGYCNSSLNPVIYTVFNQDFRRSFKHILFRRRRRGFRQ
T1 sequence (P19328 whole entry): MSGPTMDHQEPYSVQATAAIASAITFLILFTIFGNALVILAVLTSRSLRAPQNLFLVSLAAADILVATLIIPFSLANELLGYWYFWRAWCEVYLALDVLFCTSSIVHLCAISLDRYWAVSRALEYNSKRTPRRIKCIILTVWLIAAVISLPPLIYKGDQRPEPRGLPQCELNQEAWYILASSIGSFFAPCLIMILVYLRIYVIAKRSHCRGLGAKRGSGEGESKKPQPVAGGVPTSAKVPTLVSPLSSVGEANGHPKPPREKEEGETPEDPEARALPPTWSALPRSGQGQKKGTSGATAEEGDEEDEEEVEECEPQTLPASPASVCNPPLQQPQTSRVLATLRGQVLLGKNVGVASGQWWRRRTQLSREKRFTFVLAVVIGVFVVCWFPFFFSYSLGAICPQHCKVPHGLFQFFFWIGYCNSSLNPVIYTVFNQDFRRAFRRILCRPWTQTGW
Outline: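 Male Sprague-Dawley rat cerebral cortex membranes, washed in Tris-HCl pH 7.4 and held in buffer with 10 μM pargiline and 0.1% ascorbic acid. Incubated 30 min at 25 °C with 0.5-1.5 nM [3H]rauwolscine; nonspecific binding with 10 μM phentolamine. Filtration, scintillation counting. Ki from Cheng-Prusoff; 2-3 experiments in triplicate.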

[2] = biological target: D(2) dopamine receptor (Rattus norvegicus, UniProt P61169); test: The binding affinity was evaluated on Dopamine receptor D2 expressed in rat striatum by using [3H]spiperone as radioligand
Sequence of D(2) dopamine receptor (P61169 whole entry): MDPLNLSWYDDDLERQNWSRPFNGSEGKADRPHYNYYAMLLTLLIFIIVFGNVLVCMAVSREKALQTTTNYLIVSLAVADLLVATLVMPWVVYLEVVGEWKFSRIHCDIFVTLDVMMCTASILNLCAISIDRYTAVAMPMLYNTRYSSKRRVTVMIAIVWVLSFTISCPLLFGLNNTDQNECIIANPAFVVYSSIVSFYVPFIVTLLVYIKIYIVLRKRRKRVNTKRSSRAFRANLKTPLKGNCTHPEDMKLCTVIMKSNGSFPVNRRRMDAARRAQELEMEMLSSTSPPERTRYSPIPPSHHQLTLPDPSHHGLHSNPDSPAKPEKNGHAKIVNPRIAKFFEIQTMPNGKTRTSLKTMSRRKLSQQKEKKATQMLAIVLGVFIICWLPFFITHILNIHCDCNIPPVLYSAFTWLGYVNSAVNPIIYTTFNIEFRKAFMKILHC
Outline: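 Rat striatum membranes in Tris-HCl with 10 μM pargyline, 0.1% ascorbic acid, 120 mM NaCl, 5 mM KCl, 2 mM CaCl2, 1 mM MgCl2. Incubated 15 min at 37 °C with 0.2–0.6 nM [3H]spiperone. Nonspecific binding with 1 μM (+)-butaclamol. Ki by Cheng-Prusoff. 2–3 experiments in triplicate.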

[3] = biological target: 5-hydroxytryptamine receptor 2A (Rattus norvegicus, UniProt P14842); test: The binding affinity was evaluated on 5-hydroxytryptamine 2A receptor expressed in rat cortex by using [3H]ketanserin as radioligand.
Sequence of 5-hydroxytryptamine receptor 2A (P14842 whole entry): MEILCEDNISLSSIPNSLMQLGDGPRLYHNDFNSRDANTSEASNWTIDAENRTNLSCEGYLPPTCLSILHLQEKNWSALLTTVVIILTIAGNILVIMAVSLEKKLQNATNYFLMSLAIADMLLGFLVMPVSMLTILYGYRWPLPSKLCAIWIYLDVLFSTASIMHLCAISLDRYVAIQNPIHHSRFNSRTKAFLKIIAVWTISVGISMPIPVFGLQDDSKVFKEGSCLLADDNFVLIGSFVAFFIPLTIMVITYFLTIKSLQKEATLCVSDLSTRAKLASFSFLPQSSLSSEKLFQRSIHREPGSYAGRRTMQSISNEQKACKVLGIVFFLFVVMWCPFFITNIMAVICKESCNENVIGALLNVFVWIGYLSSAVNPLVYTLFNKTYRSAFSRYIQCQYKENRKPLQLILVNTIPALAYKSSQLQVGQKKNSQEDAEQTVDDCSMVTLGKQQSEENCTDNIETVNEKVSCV
Outline: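 Rat cerebral cortex membranes in Tris-HCl pH 7.4 with 10 μM pargyline and 0.1% ascorbic acid. Incubated 20 min at 37 °C with 0.7–1.3 nM [3H]ketanserin. Nonspecific binding with 2 μM ketanserin. Filtration and scintillation counting. Ki by Cheng-Prusoff. 2–3 experiments in triplicate.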

[4] = biological target: T2, Alpha-1B adrenergic receptor (Homo sapiens, UniProt P35368); test: The binding affinity was evaluated on cloned human alpha-1B adrenergic receptor expressed in chinese hamster ovary(CHO) cells by using [3H]prazosin as radioligand.
T2 sequence (P35368 whole entry): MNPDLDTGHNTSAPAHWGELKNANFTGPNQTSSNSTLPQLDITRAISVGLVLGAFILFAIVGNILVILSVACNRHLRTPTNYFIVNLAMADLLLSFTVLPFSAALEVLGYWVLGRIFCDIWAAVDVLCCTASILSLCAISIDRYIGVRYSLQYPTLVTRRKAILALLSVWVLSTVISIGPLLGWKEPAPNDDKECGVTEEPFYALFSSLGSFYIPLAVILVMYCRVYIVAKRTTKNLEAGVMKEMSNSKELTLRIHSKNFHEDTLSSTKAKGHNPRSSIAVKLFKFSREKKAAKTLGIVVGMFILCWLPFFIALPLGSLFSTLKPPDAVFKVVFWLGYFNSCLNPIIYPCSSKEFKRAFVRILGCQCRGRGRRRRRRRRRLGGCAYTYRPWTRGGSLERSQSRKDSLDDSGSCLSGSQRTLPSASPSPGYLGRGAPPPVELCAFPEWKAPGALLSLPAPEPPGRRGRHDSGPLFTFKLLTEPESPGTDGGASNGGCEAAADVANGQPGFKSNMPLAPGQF
Outline: (§1)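 Membranes (30 μg protein) from CHO cells stably expressing each human α1 subtype, in 50 mM Tris-HCl pH 7.4. Incubated with 0.1–0.4 nM [3H]prazosin for 30 min at 25 °C, competitor 1 pM–10 μM. Nonspecific binding with 10 μM phentolamine. Ki by Cheng-Prusoff. 2–3 experiments in triplicate.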

[5] = biological target: T2, Alpha-1B adrenergic receptor; test: The binding affinity was evaluated on cloned human Alpha-1B adrenergic receptor expressed in chinese hamster ovary(CHO) cells by using [3H]prazosin as radioligand.; outline: as §1
[6] = biological target: T3, Alpha-1A adrenergic receptor (Homo sapiens, UniProt P35348); test: The binding affinity was evaluated on cloned human Alpha-1A adrenergic receptor expressed in chinese hamster ovary(CHO) cells by using [3H]prazosin as radioligand.; outline: as §1
T3 sequence (P35348 whole entry): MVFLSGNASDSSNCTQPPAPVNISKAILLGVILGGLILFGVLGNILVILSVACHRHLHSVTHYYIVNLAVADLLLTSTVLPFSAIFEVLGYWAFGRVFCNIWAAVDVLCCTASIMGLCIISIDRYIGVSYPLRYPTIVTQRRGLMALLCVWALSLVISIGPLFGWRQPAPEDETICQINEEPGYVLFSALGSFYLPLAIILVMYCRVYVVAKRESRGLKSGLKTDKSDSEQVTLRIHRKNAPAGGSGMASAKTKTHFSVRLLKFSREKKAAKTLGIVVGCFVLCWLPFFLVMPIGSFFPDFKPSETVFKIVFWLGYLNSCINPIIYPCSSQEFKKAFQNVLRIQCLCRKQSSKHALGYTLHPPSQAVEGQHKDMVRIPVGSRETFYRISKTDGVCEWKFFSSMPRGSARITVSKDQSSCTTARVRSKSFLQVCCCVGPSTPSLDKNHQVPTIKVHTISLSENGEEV

[7] = biological target: T4, Alpha-1D adrenergic receptor (Homo sapiens, UniProt P25100); test: The binding affinity was evaluated on cloned human Alpha-1D adrenergic receptor expressed in chinese hamster ovary(CHO) cells by using [3H]-prazosin as radioligand.; outline: as §1
T4 sequence (P25100 whole entry): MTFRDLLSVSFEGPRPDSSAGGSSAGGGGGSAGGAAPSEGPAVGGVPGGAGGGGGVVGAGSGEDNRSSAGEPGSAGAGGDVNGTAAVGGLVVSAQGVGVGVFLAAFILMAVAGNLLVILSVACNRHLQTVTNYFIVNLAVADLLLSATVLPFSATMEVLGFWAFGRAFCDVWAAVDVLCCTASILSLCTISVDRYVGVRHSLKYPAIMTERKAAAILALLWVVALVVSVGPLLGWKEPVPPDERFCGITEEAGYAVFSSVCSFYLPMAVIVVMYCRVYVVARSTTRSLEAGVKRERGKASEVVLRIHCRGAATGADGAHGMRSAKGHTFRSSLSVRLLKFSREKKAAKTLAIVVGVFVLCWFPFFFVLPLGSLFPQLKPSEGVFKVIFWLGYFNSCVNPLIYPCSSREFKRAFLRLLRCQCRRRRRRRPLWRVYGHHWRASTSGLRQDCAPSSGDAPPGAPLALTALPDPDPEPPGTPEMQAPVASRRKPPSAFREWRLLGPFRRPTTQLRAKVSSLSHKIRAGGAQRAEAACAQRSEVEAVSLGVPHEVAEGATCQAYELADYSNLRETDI

[8] = biological target: T5, 5-hydroxytryptamine receptor 1A (Homo sapiens, UniProt P08908); test: The binding affinity was evaluated on cloned human 5-hydroxytryptamine 1A receptor expressed in HeLa cells by using DPAT as radioligand.
T5 sequence (P08908 whole entry): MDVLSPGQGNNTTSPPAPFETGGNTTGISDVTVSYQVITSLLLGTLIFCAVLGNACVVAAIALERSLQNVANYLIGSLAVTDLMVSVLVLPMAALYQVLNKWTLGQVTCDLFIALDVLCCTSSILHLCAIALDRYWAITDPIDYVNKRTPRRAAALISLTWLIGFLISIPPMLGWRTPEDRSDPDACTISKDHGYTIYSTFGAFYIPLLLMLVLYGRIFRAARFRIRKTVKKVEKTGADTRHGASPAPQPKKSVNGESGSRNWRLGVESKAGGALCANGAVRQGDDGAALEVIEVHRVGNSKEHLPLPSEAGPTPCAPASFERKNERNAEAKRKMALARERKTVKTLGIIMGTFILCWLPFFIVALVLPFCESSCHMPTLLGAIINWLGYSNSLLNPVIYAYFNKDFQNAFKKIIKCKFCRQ
Outline: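 Membranes from HeLa cells stably expressing human 5-HT1A, in 50 mM Tris-HCl pH 7.4, 2.5 mM MgCl2, 10 μM pargyline. Nonspecific binding with 10 μM 5-HT. Filtration. Ki by Cheng-Prusoff. 2–3 experiments in triplicate.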

[9] = biological target: T4, Alpha-1D adrenergic receptor; test: The binding affinity was evaluated on cloned human alpha-1D adrenergic receptor expressed in chinese hamster ovary(CHO) cells by using [3H]prazosin as radioligand.; outline: as §1
[10] = biological target: T3, Alpha-1A adrenergic receptor; test: The binding affinity was evaluated on cloned human alpha-1A adrenergic receptor expressed in chinese hamster ovary(CHO) cells by using [3H]prazosin as radioligand.; outline: as §1
[11] = biological target: T1, Alpha-2A adrenergic receptor [16-465]/Alpha-2B adrenergic receptor/Alpha-2C adrenergic receptor; test: The binding affinity was evaluated on Alpha-2 adrenergic receptor expressed in rat cortex by using [3H]rauwolscine as radioligand.
Outline: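 Male Sprague-Dawley rat cerebral cortex membranes, washed in Tris-HCl pH 7.4 and resuspended with 10 μM pargyline and 0.1% ascorbic acid. Incubated 30 min at 25 °C with 0.5–1.5 nM [3H]rauwolscine. Nonspecific binding with 10 μM phentolamine. Filtration on PEI-treated filters. Ki by Cheng-Prusoff. 2–3 experiments in triplicate.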

| pKi [5] | pKi [6] | pKi [7] | pKi [8] | pKi [9] | pKi [10] | pKi [11] | SMILES | pKi [1] | pKi [2] | pKi [3] | pKi [4] |
| --- | --- | --- | --- | --- | --- | --- | --- | --- | --- | --- | --- |
| < 6 | – | – | 7.36 | 6.37 | 7.42 | – | COc1cccc(OC)c1OCCNCC1C(=O)c2ccccc2SC1c1ccccc1 (stereo not given) | – | – | – | – |
| 6.58 | 8.49 | 7.28 | 6.84 | 6.86 | 6.78 | < 6 | COc1cccc(OC)c1OCCNCC1Oc2ccccc2CC1c1ccccc1 (stereo not given) | – | < 6 | < 6 | 6.51 |
| – | – | – | 6.73 | 7.93 | 9.22 | – | COc1cccc(OC)c1OCCNCC1C(=O)c2ccccc2OC1c1ccccc1 (stereo not given) | < 6 | < 6 | 6.2 | 6.84 |

Continued, compound first:

| SMILES | pKi [5] | pKi [6] | pKi [7] | pKi [8] | pKi [9] | pKi [10] | pKi [11] | pKi [1] | pKi [2] | pKi [3] | pKi [4] |
| --- | --- | --- | --- | --- | --- | --- | --- | --- | --- | --- | --- |
| CCCN(CCC)C1CCc2cccc(O)c2C1 (stereo not given) | – | – | – | – | – | – | – | 6.08 | < 6 | < 6 | < 6 |
| COc1cccc(OC)c1OCCNCCOc1ccccc1OCc1ccccc1 | 9.27 | 9.33 | 10.2 | 7.93 | – | – | – | – | – | – | – |
| COc1cccc(OC)c1OCCNCC1C(=O)c2ccccc2CC1c1ccccc1 (stereo not given) | – | – | – | 6.83 | 6.88 | 8.06 | – | 6.45 | < 6 | 6.63 | 6.11 |
| COc1cccc(OC)c1OCCNCC1=Cc2ccccc2OC1c1ccccc1 (stereo not given) | 6.84 | 7.14 | 6.95 | 8.08 | – | – | – | – | – | – | – |
| COc1cccc(OC)c1OCCNCC1COc2ccccc2O1 (stereo not given) [WB-4101 hydrochloride] | – | – | – | 8.68 | – | 9.37 | – | 7.83 | 6.91 | 6 | – |
